Test results taken from article PMC2801054 (Analytical biochemistry, 2009).

Tests used:
[1] = biological target: T1, endometase (matrilysin 2, MMP-26) (Homo sapiens, UniProt Q9NRE1); assay: active-site titration, fluorogenic peptide hydrolysis, Morrison fit; format: biochemical; conditions: 50 mM HEPES pH 7.5, 0.2 M NaCl, 10 mM CaCl2, 0.01 % Brij-35, 25 °C, 20 min preincubation
T1 sequence (Q9NRE1 90-261): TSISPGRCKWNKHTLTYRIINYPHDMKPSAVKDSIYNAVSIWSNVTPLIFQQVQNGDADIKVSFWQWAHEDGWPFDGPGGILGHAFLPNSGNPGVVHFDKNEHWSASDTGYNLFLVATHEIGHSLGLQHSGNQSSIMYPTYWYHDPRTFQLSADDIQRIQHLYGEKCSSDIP

[2] = biological target: T1, endometase (matrilysin 2, MMP-26); assay: fluorogenic peptide hydrolysis; format: biochemical
Summary of the method: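 MMP-26 was refolded from urea-solubilized insoluble protein by dialysis and was partially auto-activated. Active enzyme concentration was set by GM6001 titration. Final conditions were 1 nM active enzyme, 1 μM Mca-PLGLDpa-AR-NH₂, and test compound at 0.001–9 mM in 50 mM HEPES pH 7.5, 0.2 M NaCl, 10 mM CaCl₂ at 25 °C. Fluorescence was read at ex 328/em 393 nm, with maximum signal set as 100% activity.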

Structure (SMILES) | active-site titration, fluorogenic peptide hydrolysis, Morrison fit [1] | IC50 [2] [µM]
CNC(=O)[C@H](Cc1c[nH]c2ccccc12)NC(=O)[C@@H](CC(=O)NO)CC(C)C [GM6001] | Titration of active MMP-26 with GM6001, a potent and broad-spectrum MMP inhibitor | 
CCCCCCCCCCCCOS(=O)(=O)O [SDS] |  | 110
CCCCCCCCCCCCCC[N+](C)(C)C [TTAB] |  | 79
